Data published in paper PMC3433230 (Journal of biomolecular screening, 2009).
Blank lines part the entries; values can stand above or below the compound they belong to.

Legend:
[1] = tested on: RBL-2H3 cells; test: β-Hexosaminidase secretion measurements in RBL-2H3 cells; format: cell-based, Rat
In short: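 RBL-2H3 cells are primed overnight with IgE, washed and incubated 1 h with test compound in Tyrode's buffer. Supernatant is sampled for spontaneous β-hexosaminidase release. Cells are then activated with DNP/BSA (0.1 μg/ml) for 30 min at 37°C. Release is expressed as percent of total enzyme from Triton X-100-lysed cells.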

[2] = tested on: NIH 3T3 fibroblasts; conditions: NIH 3T3 fibroblasts ref 30; cited from earlier work
[3] = tested on: RBL-2H3 cells; test: Live cell microscopy of RBL-2H3 cells; format: cell-based, Rat; conditions: 10 μM; for cell shape changes in response to ligand-mediated activation: 1 μg/ml DNP/BSA, IgE primed cells
[4] = tested on: Rac1 wt, Rac1Q61L, Rac2 wt, RhoA wt and RhoAL63, Cdc42 wt, Cdc42Q61L and Ral wt; test: Eight-plex dose response of BODIPY-FL-GTP binding, 1 mM MgCl2; conditions: 1 mM MgCl2, 100 nM BODIPY-FL-GTP
In short: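 Buffer is NP-HPS with 1 mM MgCl2. Binding of 100 nM BODIPY-FL-GTP is measured by flow cytometry with or without a 9-point 1:3 test-compound series (final 10 nM–100 μM). Each series is run in triplicate.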

[5] = tested on: Swiss 3T3 cells; test: Stress fiber formation in EGF treated Swiss 3T3 cells; format: cell-based; conditions: 10 μM, 30 min pre-treatment, 10 ng/ml EGF
In short: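 Quiescent, serum-starved Swiss 3T3 fibroblasts are treated 30 min with 10 μM test compound or DMSO, then stimulated with 10 ng/ml EGF for 2 min. Cells are imaged for actin stress fibres.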

[6] = target: T1, Rac1 (Mus musculus, UniProt P63001); test: Rac activation assay; format: cell-based
In short: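 Swiss 3T3 cells are serum-starved overnight, then treated 20–30 min with 1% DMSO or 10 μM test compound. Some cells are then given 10 ng/ml EGF for 2 min; EGF alone is the positive control.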

[7] = target: GST-Rac1 (Homo sapiens, UniProt P63000); test: In vitro bead based assay of Rac1 binding to fluorescent GTP; conditions: 10 μM compound, 100 nM fluorescent GTP
[8] = tested on: Cdc42wt, Rac1wt, Rac1Q61L, Rab2 wt, Rab7wt, and H-Ras wt (GST-GTPases); test: Multiplexed primary screen, flow cytometry bead-based BODIPY-FL-GTP binding; conditions: 10 μM compound, 100 nM BODIPY-FL-GTP, 1 mM EDTA
In short: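 Each GST-GTPase (1 μM) is loaded overnight at 4°C onto its own red-intensity GSH-bead set. Beads are washed in NP-HPSE with 0.1% BSA and 1 mM DTT, then pooled, about 2000 beads per GTPase per well. Test compound is added at 10 μM (1% DMSO), with BODIPY-FL-GTP from a 200 nM stock. Plates rotate 40–45 min at 4°C and are read by HyperCyt flow cytometry. FL8 identifies bead sets; median FL1 (530 nm) gives binding. Hits exceed 20% change from baseline. Controls are DMSO and 0.5 mM unlabelled GTP.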

[9] = target: Wild-type GST-Cdc42 (Homo sapiens, UniProt P60953); test: Real-time GTP-binding kinetic assay by flow cytometry
In short: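 GST-Cdc42 wt (4 μM) is bound to GSH-beads overnight at 4°C. Nucleotide is stripped with 10 mM EDTA for 20 min at 30°C, then beads are washed and resuspended in NP-HPS with 1 mM EDTA, 1 mM DTT and 0.1% BSA. Beads are preincubated 2 min with 1% DMSO or 10 μM test compound. Ice-cold BODIPY-FL-GTP (6.5–200 nM) is added, and association is followed 3 min by kinetic-mode flow cytometry (n=4). Bound signal at 3 min versus GTP concentration is curve-fitted.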

[10] = target: T1, Rac1; test: G-LISA assay for active Rac in Swiss 3T3 cells; format: cell-based; conditions: for blocking EGF-stimulated Rac activation: concentrations of 1 μM or less
[11] = tested on: H-Ras and Rab proteins; test: Dose response of BODIPY-FL-GTP binding, 1 mM EDTA; conditions: 10^−4 M compound
In short: (§1)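 GST-GTPases are coupled overnight at 4°C to colour-coded GSH-beads at 1 μM each. Beads are run as a multiplex (Rab7 wt, Rab2 wt, H-Ras wt, H-RasG12V, Cdc42 wt, Cdc42Q61L). […] Buffer contains 1 mM EDTA. Test compound is a 9-point 1:3 series, final 10 nM–100 μM. Binding of 100 nM (final) BODIPY-FL-GTP is read by flow cytometry, in triplicate.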

[12] = tested on: RBL-2H3 cells; test: Rhodamine-phalloidin staining and confocal microscopy of RBL-2H3 cells; format: cell-based, Rat; conditions: 10 μM, DNP/BSA 1 μg/ml
In short: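 RBL-2H3 cells on coverslips are cultured overnight with or without 10 μM test compound; stimulated cells get 1 μg/ml DNP-BSA for 30 min. Cells are fixed in 3% paraformaldehyde, permeabilised 5 min in 0.1% Triton X-100, blocked 1 h in 1% BSA and stained 1 h with rhodamine-phalloidin, all at room temperature. Confocal x-y and x-z views are collected.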

[13] = target: Cdc42 (Homo sapiens, UniProt P60953); test: Dose response of BODIPY-FL-GTP binding, 1 mM EDTA
In short: as §1

[14] = 10 μM inhibitor, 6.5–200 nM BODIPY-GTP

Wild-type GST-Cdc42, sequence (P60953 whole entry): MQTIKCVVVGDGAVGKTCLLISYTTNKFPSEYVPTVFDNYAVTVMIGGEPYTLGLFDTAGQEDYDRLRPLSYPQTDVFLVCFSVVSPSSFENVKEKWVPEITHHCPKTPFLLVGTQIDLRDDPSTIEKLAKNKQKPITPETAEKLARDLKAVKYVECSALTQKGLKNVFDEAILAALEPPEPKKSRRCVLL
Cdc42, sequence (P60953 whole entry): as above

Compound: O=c1cc(CN2CCOCC2)occ1OCCCCCSc1ccnc2cc(C(F)(F)F)ccc12 [EHT1864, reference compound]
inhibition of β-hexosaminidase secretion in response to ligand-stimulation ([1]; 10 μM): failed to inhibit | lamellipodia formation following platelet derived growth factor stimulation [2]: blocked | cell shape changes in response to ligand-mediated activation [3]: failed to inhibit

spontaneous β-hexosaminidase secretion, absence of ligand stimulation ([1]; 10 μM, 1 h): no β-hexosaminidase secretion | growth factor induced activation of Rac1 ([6]; 10 μM pretreatment, 10 ng/ml EGF for 2 min): completely inhibited | low level of active Rac1 in serum starved cells ([6]; 10 μM, 30 min pretreatment, no EGF): completely abolished | inhibition of BODIPY-FL-GTP binding to GST-Rac1 [7]: similar | effect on BODIPY-FL-GTP binding to the tested GTPases, primary screen [8]: inhibitory effect | effect on Bmax of GTP-binding [9, 14]: decreased | effect on affinity of GTP to wild type Cdc42 [9, 14]: remained constant | reversibility of activity ([9]; data not shown): not reversible | inhibition of EGF stimulated activation of Rac1 ([10]; 3–10 μM, 1 h, then 10 ng/ml EGF 2 min): effectively inhibited | blocking EGF-stimulated Rac activation [10]: Neither compound was effective | inhibition of BODIPY-FL-GTP binding [11]: < 20%
Compound: O=C(C#Cc1ccccc1)c1cccc([N+](=O)[O-])c1 [MLS000532223, 1-(3-nitrophenyl)-3-phenyl-2-propyn-1-one]
effect on BODIPY-FL-GTP binding in the presence of Mg2+ [4]: inhibited the activity of all tested GTPases of the Rho and Ral families | toxicity to cells ([1]; 10 μM): not toxic | reduction of β-hexosaminidase secretion in ligand-stimulated cells ([1]; 10 μM, DNP/BSA): 50% | formation of stress fibers upon EGF stimulation [5]: completely inhibited | cell shape changes in response to ligand-mediated activation [3]: completely abrogated | morphology of resting cells ([3]; no ligand): no change in morphology | cell shape and F-actin after cross-linking of IgE receptors [12]: failed to flatten

effect on BODIPY-FL-GTP binding in the presence of Mg2+ [4]: specific for Cdc42 | effect on BODIPY-FL-GTP binding to the tested GTPases, primary screen [8]: Cdc42 specific inhibitor | EC50 [13]: ~2000 nM
Compound: NS(=O)(=O)c1ccc(N2N=C(c3ccccc3)CC2c2ccccc2)cc1 (centres unmarked) [MLS000573151, 4-[3,5-di(phenyl)-4,5-dihydropyrazol-1-yl]benzenesulfonamide]

Compound: CCN(CC)CCCC(C)Nc1nc(C)cc(Nc2ccc3nc(C)cc(N)c3c2)n1 (centres unmarked) [NSC23766, reference compound]
toxicity to RBL-2H3 cells ([1]; 50 μM): toxic | spontaneous β-hexosaminidase release ([1]; 50 μM (Fig. 7A), 1 h): extensive | cell shape changes in response to ligand-mediated activation [3]: failed to inhibit | blocking EGF-stimulated Rac activation [10]: Neither compound was effective | inhibition of EGF stimulated activation of Rac1 ([10]; doses up to 50 μM): more modest inhibition
